ADAM10 inh: inhibitors of human ADAM10. O14672. inhibition, % at 7 µM. hit rate 0.62% among 370,000. recombinant ADAM10, EDANS/DABCYL FRET peptide cleavage, 3 h;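 active = inhibition above a per-campaign cutoff equal to the mean of compounds falling between control-based bounds plus 3 SD, cut at about 20% in these data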;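 also: 0% = DMSO wells while the 100% control is not disclosed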
DDE Tn7 FP inh: inhibitors of Tn7 peptide binding to human fibrin DD(E) | P02675 | FP displacement of FITC-Tn7 peptide from fibrin DD(E); 0% = median of compound wells per plate | inhibition, % at 8.3 µM | hit rate 0.13% among 370,000;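 active = inhibition above the mean of compounds falling within the control limits plus 3 SD of them, cut at about 14% in these data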;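 also: 0% = plate median of compound wells and 100% = 10 µM Aha-Tn7 peptide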
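Assay system: Human clot-derived fibrin DD(E) complex | Buffer or medium: Tris/NaCl/CaCl2 buffer, pH 7.8 | Repeats: One replicate per compound | Benchmarks: Aha-Tn7 high control | Measure: % inhibition scaled between sample-field median and high-control FP | Schedule: 10 min plus 3 h, room temperature | Signal: Fluorescence polarization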
ADAM17 inh: ADAM17 inhibition, QFRET primary screen; recombinant ADAM17, EDANS/DABCYL FRET peptide cleavage; inhibition, % at 6.95 µM; hit rate 0.83% among 370,000;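 active = inhibition above the mean of compounds lying between control limits plus 3 SD, set per campaign, cut at about 8.5% in these data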;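 also: 0% = DMSO-only wells as the low control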
Target sequence (P78536 215-824 limits assumed): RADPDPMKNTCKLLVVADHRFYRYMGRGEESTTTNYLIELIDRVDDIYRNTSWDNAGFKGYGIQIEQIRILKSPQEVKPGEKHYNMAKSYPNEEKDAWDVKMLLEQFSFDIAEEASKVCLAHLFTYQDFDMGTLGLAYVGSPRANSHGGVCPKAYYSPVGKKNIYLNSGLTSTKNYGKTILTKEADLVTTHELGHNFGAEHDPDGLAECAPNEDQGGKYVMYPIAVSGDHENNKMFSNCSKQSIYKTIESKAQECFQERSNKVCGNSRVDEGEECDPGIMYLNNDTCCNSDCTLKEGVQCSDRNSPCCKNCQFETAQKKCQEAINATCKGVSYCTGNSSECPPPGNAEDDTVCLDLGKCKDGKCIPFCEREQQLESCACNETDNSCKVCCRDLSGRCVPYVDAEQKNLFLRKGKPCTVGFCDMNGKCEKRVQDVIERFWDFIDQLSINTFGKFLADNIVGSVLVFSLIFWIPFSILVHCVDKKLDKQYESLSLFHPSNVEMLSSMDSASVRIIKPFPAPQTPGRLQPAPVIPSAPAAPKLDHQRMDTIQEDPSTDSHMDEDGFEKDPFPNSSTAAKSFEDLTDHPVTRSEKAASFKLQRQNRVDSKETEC
DDE Tn6 FP inh: disrupts Tn6 cyclic peptide binding to fibrin D-Dimer-E complex; AID 720509; Fibrin DD(E) TRITC-Tn6 fluorescence polarization displacement; P02675; hit rate 0.21% among 370,000; inhibition, % at 8.3 µM;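 active = inhibition above a per-campaign cutoff: mean of compounds within control limits plus 3 SD, cut at about 15% in these data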;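 also: 0% = median of all compound wells on the plate and 100% = blocking peptide control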
PLCb3 inh: blocks human PLC-beta3 enzyme activity | AID 720704 | Q01970 | Purified PLC-beta3, fluorogenic substrate, fluorescence | hit rate 0.18% among 370,000 | inhibition, % at 12.2 µM; in the data active = inhibition above about 11%;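 also: 0% = median of compound wells on plate and 100% = full blocker control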
PLC-gamma1 inh: PLC-gamma1 (human) inhibition, primary screen; P19174; purified PLC-gamma1, fluorogenic substrate, fluorescence; inhibition, % at 12.2 µM; hit rate 0.84% among 370,000; AID 720700
PLCg1 ctr: inhibits human PLC-gamma1 in PLC-beta3 counter-screen; shares compounds with PLC-gamma1 inh; purified PLC-gamma1, fluorogenic substrate, fluorescence; inhibition, % at 12.3 µM; hit rate 3.1% among 3,300; AID 743258
PLCb3 confirm: human PLC-beta3 inhibition, confirmation. AID 743261. purified PLC-beta3, fluorogenic substrate fluorescence. hit rate 1% among 3,300. inhibition, % at 12.3 µM. shares compounds with PLC-gamma1 inh; in the data active = inhibition above about 11%
Active calls of the source: *. Shown are actives, neighbours in structure and some others; about 2.3% of the full set was active somewhere. Rule as the data show it, unless noted: active = inhibition above about 9.5%; inactive = the rest.

`CN(C)S(=O)(=O)c1ccc(NC(=O)CN2CCN(C(c3ccccc3)c3ccccc3)CC2)cc1` gave ADAM10 inh 6, DDE Tn7 FP inh 4, ADAM17 inh 0, DDE Tn6 FP inh -3, PLCb3 inh 1, PLC-gamma1 inh 11*, PLCg1 ctr -1 and PLCb3 confirm -1.
`CC(C)C[C@H](NC(C)(C)C(=O)NC1CCCCC1)C(=O)NCC(c1ccccc1)c1ccccc1` gave ADAM10 inh -1, DDE Tn7 FP inh -5, ADAM17 inh -1, DDE Tn6 FP inh 1, PLCb3 inh 4 and PLC-gamma1 inh 1.
`N#C/C(=N/Nc1ccc([N+](=O)[O-])cc1)C(=N)N1CCCCC1` gave ADAM10 inh 0, DDE Tn7 FP inh -3, ADAM17 inh 1, DDE Tn6 FP inh 4, PLCb3 inh 1 and PLC-gamma1 inh 3.
Screening CCOC(=O)c1sc(NC(=O)CCCCl)nc1C returned ADAM10 inh -3, DDE Tn7 FP inh -10, ADAM17 inh 0, DDE Tn6 FP inh -1, PLCb3 inh 5, PLC-gamma1 inh 9.8*, PLCg1 ctr -1 and PLCb3 confirm -2.
For CCOc1ccccc1N/C=C(\C#N)c1nc2ccccc2n1C the results were ADAM10 inh 2, DDE Tn7 FP inh -9, ADAM17 inh 3, DDE Tn6 FP inh -2, PLCb3 inh 3, PLC-gamma1 inh 9.6*, PLCg1 ctr -5 and PLCb3 confirm -8.
For c1ccc(CCn2c(SCc3ccccc3)nnc2-c2ccncc2)cc1 the results were ADAM10 inh 0, DDE Tn7 FP inh 0, ADAM17 inh 4, DDE Tn6 FP inh 0, PLCb3 inh 2, PLC-gamma1 inh 9.9*, PLCg1 ctr -5 and PLCb3 confirm -4.
Screening O=C(CCc1ccncc1)N1CCCC(Nc2ccc(F)cc2)C1 (centres undefined) returned ADAM10 inh -3, DDE Tn7 FP inh -2, ADAM17 inh 0, DDE Tn6 FP inh 7, PLCb3 inh -3 and PLC-gamma1 inh -4.
For Nc1[nH]c(C(=O)c2ccccc2)c(-c2cccc3ccccc23)c1C(=O)c1c(-c2ccccc2)[nH]c2ccccc12 the results were ADAM10 inh 5, DDE Tn7 FP inh 5, ADAM17 inh 2, DDE Tn6 FP inh -2, PLCb3 inh -48 and PLC-gamma1 inh -34.
For Cc1ccc(CN2CCCCC(NC(=O)c3cccc([N+](=O)[O-])c3)C2=O)cc1 (centres undefined) the results were ADAM10 inh -2, DDE Tn7 FP inh 2, ADAM17 inh -2, DDE Tn6 FP inh 0, PLCb3 inh -4 and PLC-gamma1 inh -3.
`COC(=O)c1ccc(NC(=S)NC2CC3CCC2C3)cc1` (centres undefined) gave ADAM10 inh 13, DDE Tn7 FP inh 3, ADAM17 inh 6, DDE Tn6 FP inh -5, PLCb3 inh 6, PLC-gamma1 inh 9.6*, PLCg1 ctr 4 and PLCb3 confirm 4.
Screening Clc1cccc(CNc2nc(-c3ccccn3)nnc2-c2ccccc2)c1 returned ADAM10 inh 5, DDE Tn7 FP inh 2, ADAM17 inh 1, DDE Tn6 FP inh -2, PLCb3 inh 0 and PLC-gamma1 inh 2.
`Cc1ccc(N(CC(N)=O)C2SC(=O)N(Cc3ccccc3)C2=O)cc1` (centres undefined) gave ADAM10 inh 7, DDE Tn7 FP inh -4, ADAM17 inh 3, DDE Tn6 FP inh 8, PLCb3 inh 9, PLC-gamma1 inh 9.6*, PLCg1 ctr -6 and PLCb3 confirm 2.
For COc1ccc(CNCC(O)COc2ccc(C(C)(C)c3ccccc3)cc2)cc1 (centres undefined) the results were ADAM10 inh 14, DDE Tn7 FP inh -2, ADAM17 inh 4, DDE Tn6 FP inh -2, PLCb3 inh -1, PLC-gamma1 inh 11*, PLCg1 ctr -2 and PLCb3 confirm -3.
For COc1ccc(NC(=O)NC2(C)CCS(=O)(=O)C2)cc1 (centres undefined) the results were ADAM10 inh -12, DDE Tn7 FP inh -2, ADAM17 inh 7, DDE Tn6 FP inh 4, PLCb3 inh -4, PLC-gamma1 inh 12*, PLCg1 ctr -3 and PLCb3 confirm 0.
O=C(Nc1cc([N+](=O)[O-])ccc1Cl)C(Sc1ccccc1)c1ccccc1 (centres undefined) was read as ADAM10 inh 10, DDE Tn7 FP inh 6, ADAM17 inh 5, DDE Tn6 FP inh 2, PLCb3 inh 2 and PLC-gamma1 inh -1.
For CC1C(=O)N(Cc2cn(CC3CCCCC3)nn2)CCS(=O)(=O)N1Cc1ccc(-c2cccc(CO)c2)cc1 (centres undefined) the results were ADAM10 inh 3, DDE Tn7 FP inh 10, ADAM17 inh 5, DDE Tn6 FP inh 12, PLCb3 inh 1 and PLC-gamma1 inh -2.
`CS(=O)(=O)N(CC(=O)Nc1ccccc1C(=O)N1CCOCC1)c1ccc2c(c1)OCO2` gave ADAM10 inh 8, DDE Tn7 FP inh 0, ADAM17 inh -6, DDE Tn6 FP inh 3, PLCb3 inh -1 and PLC-gamma1 inh -2.
`O=C(Cn1nnc(-c2ccc(N3CCOCC3)cc2)n1)c1cccc(F)c1` gave ADAM10 inh -2, DDE Tn7 FP inh 3, ADAM17 inh 1, DDE Tn6 FP inh 5, PLCb3 inh -6 and PLC-gamma1 inh 0.
O=C(O)CCC(=O)Nc1ccc(Br)cn1 was read as ADAM10 inh -8, DDE Tn7 FP inh 4, ADAM17 inh 0, DDE Tn6 FP inh 0, PLCb3 inh 3, PLC-gamma1 inh 10*, PLCg1 ctr -4 and PLCb3 confirm -12.
Screening CC(C)COc1cccc(C(=O)Nc2ccc(CN3CCOCC3)cc2)c1 returned ADAM10 inh -5, DDE Tn7 FP inh 4, ADAM17 inh -1, DDE Tn6 FP inh 2, PLCb3 inh -11 and PLC-gamma1 inh 3.
`CCOC(=O)/C(C#N)=C1/C=CN(c2ccc(C)cc2)C=N1` gave ADAM10 inh 13, DDE Tn7 FP inh -1, ADAM17 inh 8, DDE Tn6 FP inh 7, PLCb3 inh 12*, PLC-gamma1 inh 13*, PLCg1 ctr -5 and PLCb3 confirm 1.
`C=CCN(Cc1ccc(Cl)s1)C(=O)c1ccc(F)c(S(=O)(=O)N2CCOCC2)c1` gave ADAM10 inh 6, DDE Tn7 FP inh 6, ADAM17 inh 1, DDE Tn6 FP inh -2, PLCb3 inh 5, PLC-gamma1 inh 80*, PLCg1 ctr 0 and PLCb3 confirm -3.
